Measured values gathered from unrelated publications.
Target: Rhodopsin kinase GRK7 (GRK7, Homo sapiens, UniProt Q8WTQ7)
Residues used in one study (Q8WTQ7 1-553): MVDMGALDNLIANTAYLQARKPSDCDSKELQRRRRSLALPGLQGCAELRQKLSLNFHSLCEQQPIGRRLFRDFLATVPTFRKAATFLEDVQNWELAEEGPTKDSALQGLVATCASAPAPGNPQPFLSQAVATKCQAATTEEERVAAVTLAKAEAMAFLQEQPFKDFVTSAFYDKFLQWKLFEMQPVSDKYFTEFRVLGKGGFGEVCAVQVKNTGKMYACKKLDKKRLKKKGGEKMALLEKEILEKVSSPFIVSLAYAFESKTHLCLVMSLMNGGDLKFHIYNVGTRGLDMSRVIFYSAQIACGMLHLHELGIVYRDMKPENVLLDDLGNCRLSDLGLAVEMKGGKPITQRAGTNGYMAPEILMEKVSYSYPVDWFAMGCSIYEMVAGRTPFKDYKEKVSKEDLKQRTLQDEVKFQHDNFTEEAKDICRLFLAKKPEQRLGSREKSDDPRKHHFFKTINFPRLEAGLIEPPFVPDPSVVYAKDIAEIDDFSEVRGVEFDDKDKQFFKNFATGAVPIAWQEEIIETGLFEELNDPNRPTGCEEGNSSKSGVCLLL

Compound	read-out	mode	technique	tested at	quantity	result
Cc1ccc(C(=O)NCc2ccsc2)cc1C#Cc1cn(C(C)C)c2ncnc(N)c12	enzyme activity	inhibitor		1 µM	activity vs control	100%
CC(C)(O)[C@H]1CC[C@H](Nc2ccc3ncc(-c4cccc(C(F)(F)F)c4)n3n2)CC1	enzyme activity	inhibitor		1 µM	remaining activity	38%
COc1cc2ncnc(Nc3ccc(Oc4ccccc4)cc3C)c2cc1OC	enzyme activity	inhibitor		1 µM	inhibition	-3%
Cc1ccc(NC(=O)c2ccc(C)c(C(F)(F)F)c2)cc1C#Cc1nn(C2CCC(O)CC2)c2ncnc(N)c12 (centres unmarked)	cell-free assay			10 µM	remaining signal	101%
C#Cc1cccc(Nc2ncnc3cc(OCCOC)c(OCCOC)cc23)c1	cell-free assay			0.5 µM	remaining signal	98.3%
CO[C@@H](C)c1c(Nc2ccc([C@H](N(C)C(=O)C3CCS(=O)(=O)CC3)C(F)(F)F)cc2)cnc2cc(Cl)nn12	cell-free assay		competition with immobilised ligand	1 µM	remaining binding	100%
Cc1sc(C(=O)NC2COC2)cc1-n1cc(NC(=O)Nc2c(F)cccc2Cl)cn1	enzyme activity	inhibitor		10 µM	remaining activity	99.9%
CC1=C(C#N)C(c2ccc3c(c2)c(NC(=O)c2ccccc2C)nn3C)C(C#N)=C(C)N1	cell-free assay		competition with immobilised ligand	1 µM	remaining binding	70%
Cc1cc(NC(=O)c2cccc3cc(-c4cccc5[nH]nc(N)c45)ccc23)ccc1F	enzyme activity	inhibitor		0.1 µM	activity vs control	114%
CCC(=O)N[C@H]1CC[C@@H](C(=O)N(C)c2ccc(-c3nc4ccccc4o3)cc2)C1	cell-free assay		competition with immobilised ligand	1 µM	remaining binding	82%
Nc1ncnc2occ(-c3ccc(NC(=O)Nc4cc(C(F)(F)F)ccc4F)cc3)c12	cell-free assay	inhibitor		20 µM	remaining signal	77%
O=C1NC(=O)c2cc(Nc3ccc(F)cc3)c(Nc3ccc(F)cc3)cc21	cell-free assay			0.5 µM	remaining signal	106%
CCCOc1ccc([C@H]2[C@H](C(=O)O)[C@@H](c3ccc4c(c3)OCO4)CN2CC(=O)Nc2c(CC)cccc2CC)cc1	cell-free assay		competition with immobilised ligand	1 µM	remaining binding	100%
O=C(Nc1cnn(-c2csc(C(=O)NC3COC3)c2)c1)Nc1c(F)cccc1Cl	enzyme activity	inhibitor		5 µM	remaining activity	94%
Cc1ccc(C(=O)Nc2ccc(CN3CCN(C)CC3)c(C(F)(F)F)c2)cc1C#Cc1cnc2cccnn12	enzyme activity	inhibitor		23.5 nM	remaining activity	94%
CS(=O)(=O)c1cc(C2(NC(=O)c3cncc4c3cnn4-c3ccc(F)cc3)CC2)ccn1	cell-free assay		competition with immobilised ligand	1 µM	remaining binding	96%
CC(C)(C)c1nc2c(s1)c1nc(N)ncc1c1ccc(NS(=O)(=O)c3c(F)cccc3F)c(F)c12	enzyme activity	inhibitor	radiometric	1 µM	remaining activity	81%
